The results in this text go back to ChEMBL document CHEMBL2176978, “Fragment-based discovery of bromodomain inhibitors part 2: optimization of phenylisoxazole sulfonamides” (J Med Chem, 2012).

Assay [1] addresses Bromodomain-containing protein 3 (Homo sapiens, UniProt Q15059). The experiment in a line: Inhibition of His6-tagged BRD3 expressed in Escherichia coli assessed as inhibition of binding to SGRG-K(Ac)-GG-K(Ac)-GLG-K(Ac)-GGA-K(Ac)-RHGSGSK-biotin after 1 hr by TR-FRET assay.
Assay [2] has as its target Bromodomain-containing protein 2 (Homo sapiens, UniProt P25440). The experiment in a line: Inhibition of His6-tagged BRD2 expressed in Escherichia coli assessed as inhibition of binding to SGRG-K(Ac)-GG-K(Ac)-GLG-K(Ac)-GGA-K(Ac)-RHGSGSK-biotin after 1 hr by TR-FRET assay. The procedure, abridged:
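TR-FRET competition using tandem bromodomain construct; displacement of a tetra-acetylated biotinylated peptide measured, IC50 reported.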
(Time-resolved FRET reads energy transfer from a long-lived donor to a nearby acceptor.)

The IC50 is the midpoint of a concentration-inhibition curve.

Bromodomain-containing protein 2, sequence (P25440 whole entry): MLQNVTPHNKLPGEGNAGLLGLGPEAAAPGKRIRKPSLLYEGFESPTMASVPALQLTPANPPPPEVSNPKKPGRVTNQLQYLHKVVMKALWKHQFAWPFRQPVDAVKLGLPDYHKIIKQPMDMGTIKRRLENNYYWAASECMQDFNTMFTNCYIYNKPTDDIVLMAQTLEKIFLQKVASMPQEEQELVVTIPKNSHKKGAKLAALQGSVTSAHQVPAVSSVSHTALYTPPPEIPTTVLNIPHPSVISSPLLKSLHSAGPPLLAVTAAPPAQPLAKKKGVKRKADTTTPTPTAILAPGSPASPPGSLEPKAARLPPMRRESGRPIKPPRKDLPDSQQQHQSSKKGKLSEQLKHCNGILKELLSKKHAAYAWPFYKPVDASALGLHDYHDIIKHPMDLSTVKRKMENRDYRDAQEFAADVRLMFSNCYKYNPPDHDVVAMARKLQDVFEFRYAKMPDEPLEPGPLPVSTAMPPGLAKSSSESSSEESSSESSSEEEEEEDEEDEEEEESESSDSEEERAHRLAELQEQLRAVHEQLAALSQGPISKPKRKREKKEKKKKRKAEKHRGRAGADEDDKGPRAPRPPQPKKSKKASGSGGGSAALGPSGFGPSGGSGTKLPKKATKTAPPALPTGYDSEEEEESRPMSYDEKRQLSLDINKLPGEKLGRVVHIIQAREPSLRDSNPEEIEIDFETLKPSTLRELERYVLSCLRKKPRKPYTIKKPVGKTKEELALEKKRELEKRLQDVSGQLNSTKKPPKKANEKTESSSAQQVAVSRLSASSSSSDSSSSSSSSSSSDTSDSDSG
Bromodomain-containing protein 3, sequence (Q15059 whole entry): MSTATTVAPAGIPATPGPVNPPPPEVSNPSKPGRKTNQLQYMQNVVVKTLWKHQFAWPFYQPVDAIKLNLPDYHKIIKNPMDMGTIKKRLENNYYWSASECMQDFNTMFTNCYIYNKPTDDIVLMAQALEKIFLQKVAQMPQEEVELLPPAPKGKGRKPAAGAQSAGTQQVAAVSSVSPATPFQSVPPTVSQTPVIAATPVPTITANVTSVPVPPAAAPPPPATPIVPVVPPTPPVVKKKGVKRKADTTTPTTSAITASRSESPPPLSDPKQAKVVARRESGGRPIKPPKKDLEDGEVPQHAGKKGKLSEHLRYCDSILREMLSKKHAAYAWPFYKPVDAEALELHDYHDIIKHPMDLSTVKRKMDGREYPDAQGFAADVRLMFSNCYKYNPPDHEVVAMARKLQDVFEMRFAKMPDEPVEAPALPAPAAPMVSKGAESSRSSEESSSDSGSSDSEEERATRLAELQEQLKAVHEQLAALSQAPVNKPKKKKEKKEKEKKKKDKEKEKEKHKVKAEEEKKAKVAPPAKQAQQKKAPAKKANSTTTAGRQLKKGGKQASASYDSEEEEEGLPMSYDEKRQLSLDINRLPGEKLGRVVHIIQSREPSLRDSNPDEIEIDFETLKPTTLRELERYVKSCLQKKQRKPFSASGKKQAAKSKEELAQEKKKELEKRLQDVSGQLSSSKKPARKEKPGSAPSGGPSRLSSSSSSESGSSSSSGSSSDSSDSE

`Cc1noc(C)c1-c1ccc(OCCCN2CCOCC2)c(S(=O)(=O)NC2CCCC2)c1`: the results for the IC50 in assay [1] and in assay [2] were 1100 nM and 1500 nM, respectively.
